From ChEMBL document CHEMBL1127616, “Synthesis, structural characterization, and antitumor properties of a novel class of large-ring platinum(II) chelate complexes incorporating the cis-1,4-diaminocyclohexane ligand in a unique locked boat conformation” (J Med Chem, 1994) come the findings set out here.

In test [1] the test system is L1210. Kind of test: Tested for in vitro growth inhibition against murine leukemia cell L1210DACH. It counts as functional, cell-based. To be noted: Mus musculus.
Test [2] deals with L1210. Kind of test: Tested for in vitro growth inhibition against murine leukemia cell L1210DDP5. It is filed as functional, cell-based. To be noted: Mus musculus.
Test [3] deals with L1210. Kind of test: Tested for the ratio of number of survivors / total number after 60 days at the dose of 10 mg/kg per injection against murine leukemia L1210 experiment 2. It counts as functional, organism-based. To be noted: Mus musculus. In outline: (§1)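 CD2F1 (Balb/c × DBA/2F1) mice, 18–22 g, randomized and inoculated IP with counted leukemia cells on day 0, then re-randomized. Three IP treatments, dissolved in 0.9% saline and dosed on average cage weight, with dose in mg/kg per injection across a full toxic-to-ineffective range. Median life span and %T/C were recorded. Survivors at 60 days were counted as cured and excluded from %T/C.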

Test [4] deals with L1210. Kind of test: Tested for the ratio of number of survivors / total number after 60 days at the dose of 5.0 mg/kg per injection against murine L1210 Pt-resistant leukemia in experiment 2. To be noted: Mus musculus. It counts as functional, organism-based. Put shortly: as §1
The test system of test [5] is L1210. Kind of test: Tested for the ratio of number of survivors / total number after 60 days at the dose of 6.0 mg/kg per injection against murine L1210 Pt-resistant leukemia. It counts as functional, organism-based. The conditions noted are these: Mus musculus. In outline: as §1
Test [6] has as its system L1210. Kind of test: Tested for median life span against solid tumor L1210 Pt-resistant leukemia at 4.0 mg/kg per injection in experiment 1. It is filed as functional, organism-based. To be noted: Mus musculus. Put shortly:
(§2)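 CD2F1 mice weighing 18–22 g were inoculated IP with leukemia cells on day 0. Compounds in 0.9% saline were given IP in three injections, dosed by average cage weight, over a dose range from toxic to ineffective. Median life span was recorded, with cause of death assessed at necropsy and 60-day survivors counted as cured.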

Test [7] deals with L1210. Kind of test: Tested for median life span against solid tumor L1210 Pt-resistant leukemia at 5.0 mg/kg per injection in experiment 2. It counts as functional, organism-based. The conditions noted are these: Mus musculus. Put shortly: as §2
The test system of test [8] is L1210. Kind of test: Tested for in vivo weight change against murine L1210 Pt-resistant leukemia at the dose of 6.0 mg/kg per injection. The conditions noted are these: Mus musculus. It counts as functional, organism-based. In outline:
(§3)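 Leukemia life-span assays used CD2F1 (Balb/c × DBA/2F1) mice weighing 18–22 g. Cells were inoculated IP on day 0, and compounds in 0.9% saline were given IP, dosed by average cage weight. Weight change is the difference in mean group weight between the last and first treatment days.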

For test [9], the system named is L1210. Kind of test: Tested for in vivo weight change against murine L1210 leukemia at the dose of 10 mg/kg per injection in experiment 2. It counts as functional, organism-based. To be noted: Mus musculus. In outline: as §3
Test [10] relates to L1210. Kind of test: Tested for in vitro growth inhibition against murine leukemia cell L1210PtR4. It is filed as functional, cell-based. The conditions noted are these: Mus musculus.
In test [11] the test system is L1210. Kind of test: Tested for median life span against solid tumor L1210 leukemia at 10 mg/kg per injection in experiment 2. It counts as functional, organism-based. The conditions noted are these: Mus musculus. In outline: as §2
Test [12] relates to L1210. Kind of test: Tested for median life span against solid tumor L1210 leukemia at 5.0 mg/kg per injection in experiment 2. The conditions noted are these: Mus musculus. It counts as functional, organism-based. In outline: as §2
Test [13] concerns L1210. Kind of test: Tested for median life span against solid tumor L1210 leukemia at 6.0 mg/kg per injection in experiment 1. The conditions noted are these: Mus musculus. It counts as functional, organism-based. Put shortly: as §2
The test system of test [14] is L1210. Kind of test: Tested for in vitro growth inhibition against murine leukemia cell L1210S. The conditions noted are these: Mus musculus. It counts as functional, cell-based.
In test [15] the test system is L1210. Kind of test: Tested for the ratio of treated and control against solid tumor murine L1210 leukemia 5.0 mg/kg per injection in experiment 2; T/C. It is filed as functional, organism-based. To be noted: Mus musculus. In outline: (§4)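 Murine leukemia life span assay in CD2F1 (Balb/c × DBA/2F1) mice, 18–22 g, randomized, with IP tumor cell inoculation on day 0. Depending on the model, the inoculum was 1 × 10^4 cells with IP dosing on days 3, 7 and 11, or 1 × 10^6 cells with IP dosing on days 1, 5 and 9. Drug was given in 0.9% saline, mg/kg per injection, by average cage weight. Read-outs were median day of death and %T/C. Mice alive 60 days after treatment counted as cured and were excluded.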

The subject of test [16] is L1210. Kind of test: Tested for the ratio of treated and control against solid tumor murine L1210 Pt-resistant leukemia 10 mg/kg per injection in experiment 2; T/C. It is filed as functional, organism-based. The conditions noted are these: Mus musculus. In outline:
as §4

In test [17] the test system is L1210. Kind of test: Tested for the ratio of treated and control against solid tumor murine L1210 leukemia 10 mg/kg per injection in experiment 2; T/C. To be noted: Mus musculus. It counts as functional, organism-based. In outline: as §4
The subject of test [18] is Mus musculus. Kind of test: Tested for the ratio of number of survivors / total number after 60 days at the dose of 10 mg/kg per injection against murine P388 Pt-resistant leukemia. It counts as functional, organism-based. In outline: as §1
Test [19] deals with Mus musculus. Kind of test: Tested for in vivo weight change against murine P388 Pt-resistant leukemia at the dose of 10 mg/kg per injection. It counts as functional, organism-based. Put shortly: as §3
The test system of test [20] is Mus musculus. Kind of test: Tested for in vivo weight change against murine P388 Pt-resistant leukemia at the dose of 5.0 mg/kg per injection. It is filed as functional, organism-based. In outline: as §3
Test [21] has as its system Mus musculus. Kind of test: Tested for in vivo weight change against murine P388 leukemia at the dose of 10 mg/kg per injection. It counts as functional, organism-based. In outline:
as §3

Test [22] concerns Mus musculus. Kind of test: Tested for the ratio of treated and control against solid tumor murine P388 leukemia 10 mg/kg per injection; T/C. It is filed as functional, organism-based. In outline: as §4
Test [23] deals with P388. Kind of test: Tested for in vitro growth inhibition against murine leukemia cell P388Pt4. It counts as functional, cell-based. The conditions noted are these: Mus musculus.
Test [24] deals with P388. Kind of test: Tested for in vitro growth inhibition against murine leukemia cell P388S. It is filed as functional, cell-based. The conditions noted are these: Mus musculus.
The test system of test [25] is P388. Kind of test: Tested for in vivo weight change against murine P388 leukemia at the dose of 5.0 mg/kg per injection. The conditions noted are these: Mus musculus. It counts as functional, organism-based. Put shortly: as §3
Test [26] concerns L1210. Kind of test: Tested for the ratio of number of survivors / total number after 60 days at the dose of 1.5 mg/kg per injection against murine L1210 Pt-resistant leukemia in experiment 1. It counts as functional, organism-based. To be noted: Mus musculus. In outline: as §1
Test [27] relates to L1210. Kind of test: Tested for median life span against solid tumor L1210 Pt-resistant leukemia at 3.0 mg/kg per injection in experiment 1. It counts as functional, organism-based. To be noted: Mus musculus. In outline: as §2
The test system of test [28] is L1210. Kind of test: Tested for the ratio of number of survivors / total number after 60 days at the dose of 1.6 mg/kg per injection against murine L1210 Pt-resistant leukemia in experiment 2. It is filed as functional, organism-based. To be noted: Mus musculus. In outline: as §1
Test [29] relates to L1210. Kind of test: Tested for the ratio of number of survivors / total number after 60 days at the dose of 2.5 mg/kg per injection against murine leukemia L1210 experiment 2. It counts as functional, organism-based. The conditions noted are these: Mus musculus. Put shortly: as §1
Test [30] deals with L1210. Kind of test: Tested for the ratio of number of survivors / total number after 60 days at the dose of 3.0 mg/kg per injection against murine leukemia L1210 experiment 1. It is filed as functional, organism-based. To be noted: Mus musculus. Put shortly: as §1
For test [31], the system named is L1210. Kind of test: Tested for in vivo weight change against murine L1210 leukemia at the dose of 2.5 mg/kg per injection in experiment 2. It is filed as functional, organism-based. To be noted: Mus musculus. In outline: as §3
Test [32] concerns L1210. Kind of test: Tested for median life span against solid tumor L1210 leukemia at 2.5 mg/kg per injection in experiment 2. It counts as functional, organism-based. To be noted: Mus musculus. In outline:
as §2

Test [33] concerns L1210. Kind of test: Tested for median life span against solid tumor L1210 leukemia at 3.0 mg/kg per injection in experiment 1. It is filed as functional, organism-based. The conditions noted are these: Mus musculus. Put shortly:
as §2

The test system of test [34] is L1210. Kind of test: Tested for the ratio of treated and control against solid tumor murine L1210 Pt-resistant leukemia 1.5 mg/kg per injection in experiment 1; T/C. The conditions noted are these: Mus musculus. It is filed as functional, organism-based. Put shortly: as §4
The subject of test [35] is Mus musculus. Kind of test: Tested for in vivo weight change against murine M5076 sarcoma at the dose of 4.0 mg/kg per injection. It is filed as functional, organism-based. Put shortly:
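B6C3F1 (C57BL/6 × C3HF1) mice weighing 18–22 g received trocar tumor fragments SC on day 0. Compounds in 0.9% saline were given IP on a three-injection schedule, dosed by average cage weight. Weight change is the maximum treatment-related weight loss during the growth-delay assay.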

Test [36] relates to Mus musculus. Kind of test: Tested for in vivo weight change against murine P388 leukemia at the dose of 3.7 mg/kg per injection in experiment 2. It counts as functional, organism-based. In outline:
as §3

Test [37] relates to Mus musculus. Kind of test: Tested for median life span against solid tumor P388 leukemia at 3.7 mg/kg per injection in experiment 2. It counts as functional, organism-based. In outline:
as §4

For test [38], the system named is M5076. Kind of test: Tested for net cell kill tumor burden reduction during therapy at the dose 4.0 mg/kg in M5076 sarcoma. It counts as functional, organism-based. The arrangement: dose 4 mg/kg. The conditions noted are these: Mus musculus.
Test [39] has as its system Mus musculus. Kind of test: Tested for the ratio of treated and control against solid tumor murine P388 leukemia 3.7 mg/kg per injection in experiment 2; T/C. It is filed as functional, organism-based. Put shortly:
as §4

As for CISPLATIN, the ID50 in test [1] is 0.52 µg/mL; in test [2] it was 4.11 µg/mL; in test [10], 7.84 µg/mL; in test [14], 0.375 µg/mL; in [23], 10 µg/mL; in test [24] it was 0.128 µg/mL. For the same substance, the Survivors in test [3] was found to be 1; in [4], 0; in test [5], 0; in [18] it was 0. Also, the MLS in test [6] worked out at 11.1 days; in test [7] it was 11 days; in test [11] it was 18.5 days; in [12] it was 16 days; in [13] it was 18.5 days. The Weight change in test [8] is -3.7 g; in test [9] it was -3.3 g; in [19], -5.9 g; in test [20], 1 g; in test [21] it was -5.5 g; in [25], 0.2 g. Also, the Ratio is 172% in test [15], 120% in test [16] and 199% in [17]. Further, in [22], the T/C came out at 86%.
In the case of [Pt(cis-1,4-dach)CL2], the 60-day survivors is 0 in test [26], 1 in test [28], 1 in test [29] and 1 in test [30]. Further, the ID50 is 1.08 µg/mL in test [1]; 0.663 µg/mL in [2]; 1.21 µg/mL in test [10]; 0.248 µg/mL in test [14]; 1.43 µg/mL in [23]; 0.047 µg/mL in [24]. Further, the MLS in test [27] stood at 17 days; in [32], 22.5 days; in [33], 21.5 days; in [37] it was 26 days. Further, the Weight change in test [31] is -1.9 g; in test [35], -5.5 g; in test [36] it was -6 g. In addition, the Ratio in test [34] was found to be 154%. In addition, the Log net cell kill in test [38] was 0.6. Moreover, the T/C in test [39] was determined as 234%.

As usually defined, the T/C is the result in the treated group divided by that in the control group, in per cent.
